A selection: hits, their analogues and other compounds. The true share with any hit is near 2.9%.
Apaf-1 inh: inhibitors of human Apaf-1 apoptosome, primary screen, biochemical, DEVD-Rh110 fluorescence, uHTS. reconstituted apoptosome caspase-3 activity. inhibition, % at 20 µM. actives 0.71% (n = 330,000). AID 489030, 2010; active means inhibition of at least 40% at 20 µM
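Assay system: Apoptosome proteins | Medium: pH 7.5 Hepes buffer with CHAPS, BSA, DTT | Also added: Cytochrome c and DEVD-Rh110 substrate | Times: 30 min plus 50 min, RT | Detection: Rhodamine 110 fluorescence at Ex 480/Em 540 nm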
PfM18AAP inh: PfM18AAP inhibitors, malaria aminopeptidase, primary screen, biochemical, QFRET, recombinant enzyme; M18 aspartyl aminopeptidase (Plasmodium falciparum 3D7); H-Glu-NHMec fluorogenic cleavage; inhibition, % at 7.35 µM; actives 1.2% (n = 290,000); AID 1822, 2009;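 active means inhibition above the campaign mean inhibition over all tested compounds plus 3 SD, cut at about 28% in these data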
EBNA-1 inhibitor: EBNA-1 DNA-binding inhibitors, primary screen, biochemical, fluorescence polarization; inhibition, % at 14.8 µM; actives 0.34% (n = 300,000); AID 1950, 2009; in the data active means inhibition above about 28%
PfG6PD inh: PfG6PD enzyme inhibitors, primary screen, biochemical, fluorescence intensity, uHTS | glucose-6-phosphate dehydrogenase-6-phosphogluconolactonase (Plasmodium falciparum 3D7) | PfGluPho enzyme, NADPH resazurin-diaphorase fluorescence | inhibition, % at 20 µM | actives 0.78% (n = 350,000) | AID 504690, 2011;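 active means inhibition reaching at least a set limit at 20 µM in the primary screen, cut at about 59% in these data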
ZTA DNA inh: counter-screen for EBNA-1 inhibitors: inhibitors of Epstein-Barr virus ZTA | ZTA-DNA binding, fluorescence polarization | actives 0.15% (n = 320,000) | inhibition, % at 11 µM; in the data active means inhibition above about 33%
Target sequence (P03206 whole entry, looked up): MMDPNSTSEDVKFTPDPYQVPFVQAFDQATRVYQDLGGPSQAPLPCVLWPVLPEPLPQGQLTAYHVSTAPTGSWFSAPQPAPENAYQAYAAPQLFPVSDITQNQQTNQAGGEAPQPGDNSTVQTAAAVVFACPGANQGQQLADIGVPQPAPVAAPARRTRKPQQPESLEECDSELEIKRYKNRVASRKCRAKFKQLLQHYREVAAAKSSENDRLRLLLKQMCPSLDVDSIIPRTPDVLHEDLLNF
UBC13 inh: UBC13 polyubiquitin chain formation inhibitors, primary screen, biochemical, TR-FRET, uHTS; inhibition, % at 20 µM; actives 0.47% (n = 330,000); in the data active means inhibition above about 45%, passing the limit was not always enough
Target sequence (P61088 whole entry, looked up): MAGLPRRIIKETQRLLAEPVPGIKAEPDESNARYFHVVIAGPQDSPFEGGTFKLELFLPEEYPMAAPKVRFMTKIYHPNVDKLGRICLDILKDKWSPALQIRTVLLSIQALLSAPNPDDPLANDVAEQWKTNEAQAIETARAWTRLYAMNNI
PfG6PD confirm: PfG6PD inhibitors, hit retest, confirmation, biochemical, fluorescence intensity, single concentration; inhibition, % at 20 µM; shares compounds with PfG6PD inh; actives 34% (n = 2,400); AID 504753, 2011; recombinant PfGluPho, NADPH-diaphorase-resazurin fluorescence;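 active means inhibition of at least 50% at 20 µM in any single replicate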
Diaph ctr 10uM: diaphorase inhibitors and chemical oxidizers, confirmation, counter-screen for P. falciparum G6PD inhibitor project, biochemical, fluorescence intensity, 10 µM NADPH. shares compounds with PfG6PD inh. inhibition, % at 20 µM. AID 504862, 2011. diaphorase-coupled resazurin reduction, NADPH 10 uM. actives 39% (n = 820);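 active means average inhibition reaching 50% or more with the compound at 20 µM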;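 further: resorufin red fluorescence formed as diaphorase reduces resazurin using NADPH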
Diaph ctr 30uM: diaphorase inhibitors and chemical oxidizers, confirmation, counter-screen for P. falciparum G6PD inhibitor project, biochemical, fluorescence intensity, 30 µM NADPH; Diaphorase/resazurin coupled assay, resorufin fluorescence; AID 504863, 2011; shares compounds with PfG6PD inh; actives 29% (n = 820); inhibition, % at 20 µM;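 active means inhibition averaging 50% or more, tested at 20 µM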
Large screens that a line does not name were inactive (follow-up assays come after a bar, where shown).

CC(=O)Nc1ccc(C(=O)N(C)C(C(=O)Nc2ccccc2)c2ccccn2)cc1 (stereo unspecified)	none
Cc1cc(-c2csc(N)n2)c(C)n1C	PfG6PD inh 64.1 | PfG6PD confirm inactive
CN=c1nc(-c2ccccc2)n(-c2ccccc2)s1	PfG6PD inh 121.2 (no result: PfM18AAP inh) | PfG6PD confirm 110.9 | Diaph ctr 10uM inactive | Diaph ctr 30uM inactive
CC(C)(NC(=O)c1ccccc1)c1nc2ccccc2s1	PfG6PD inh 60.2 (no result: PfM18AAP inh) | PfG6PD confirm inactive
Cc1ccc(S(=O)(=O)N(C(=O)c2ccncc2)c2ccc(OC(=O)c3ccncc3)c3ccccc23)cc1	PfG6PD inh 73.9 | PfG6PD confirm 56.0 | Diaph ctr 10uM inactive | Diaph ctr 30uM inactive
CC(C)[C@H](NC(=O)c1cccc(CN(Cc2ccccc2)C(=O)c2ccccc2)c1)C(=O)O	none (no result: PfM18AAP inh)
COC(=O)C1CCN(C(=O)COc2ccc(N(C)S(=O)(=O)c3ccc(C)cc3)cc2)CC1	none (no result: PfM18AAP inh, EBNA-1 inhibitor)
N#CC1=C2SCN(c3ccccc3)CN2C(=O)CC1c1ccccc1Cl (stereo unspecified)	PfG6PD inh 74.5 | PfG6PD confirm inactive
COc1ccc(NCC(=O)N/N=C/C2CCCCC2)cc1	PfG6PD inh 69.3 | PfG6PD confirm inactive
Nc1n[nH]c(=S)n1/N=C1/C(=O)Nc2ccccc21	PfM18AAP inh 31.7, PfG6PD inh 73.2 (no result: Apaf-1 inh, EBNA-1 inhibitor, ZTA DNA inh, UBC13 inh) | PfG6PD confirm inactive
COc1ccc([C@H]2CC(=O)C=C(/C=C/c3ccc(C(F)(F)F)cc3)C2)cc1	none (no result: PfM18AAP inh, EBNA-1 inhibitor)
COc1ccccc1NS(=O)(=O)c1cc(NC(=O)c2cccnc2)ccc1N1CCCCC1	none (no result: PfM18AAP inh, EBNA-1 inhibitor, ZTA DNA inh)
N#C/C(=C/c1ccc(N2CCOCC2)o1)c1ccc(Br)cc1	PfG6PD inh 80.3 | PfG6PD confirm inactive
COc1ccc(/C(C)=N/OC/C(O)=C(\C#N)c2nc3ccccc3[nH]2)cc1	none
CCCNC(=S)N1CCN(C(c2ccccc2)c2ccccc2)CC1	none
COc1ccc2c(c1)sc1nc(-c3ccccc3)cn12	PfG6PD inh 97.8 | PfG6PD confirm inactive
N#CC(=C1NC(=O)c2ccccc21)c1nc2ccccc2n1CCO	none (no result: Apaf-1 inh, PfM18AAP inh, EBNA-1 inhibitor, ZTA DNA inh, UBC13 inh)
CCc1nc2ccc(C(=O)NCCc3ccc(OC)c(OC)c3)cc2nc1CC	none
CC(C)c1ccc(N(C(=O)c2ccc3c(c2)OCO3)C2C=CS(=O)(=O)C2)cc1 (stereo unspecified)	none
COc1ccccc1CNc1ccc(N2CCCCC2)cc1	PfG6PD inh 66.3 | PfG6PD confirm inactive
Cc1ccc(S(=O)(=O)c2c(N)n(CCC(C)C)c3nc4ccccc4nc23)cc1	none
Cc1cnc(C(=O)OCC(=O)Nc2ccccc2-c2ccccc2)cn1	none (no result: PfM18AAP inh, EBNA-1 inhibitor)
CC(=O)N(C1=C(N)C(=O)c2ccccc2C1=O)C(C)C	none
O=C(CS(=O)(=O)c1ccc(Cl)cc1)NCc1ccccc1	none
O=C1ON=C(c2ccccc2)/C1=C/c1ccc(-c2ccccc2[N+](=O)[O-])o1	none (no result: Apaf-1 inh, UBC13 inh)
COc1ccccc1NS(=O)(=O)c1cc(NC(=O)c2ccc(Cl)nc2)ccc1N1CCCC1	PfG6PD inh 71.9 (no result: PfM18AAP inh, EBNA-1 inhibitor, ZTA DNA inh) | PfG6PD confirm 49.6 | Diaph ctr 10uM inactive | Diaph ctr 30uM inactive
C/C(=N\Nc1nc2c(s1)CCCC2)c1ccc(Cl)cc1	PfG6PD inh 65.7 | PfG6PD confirm inactive
Cc1ccc(C(=O)c2coc3ccc(O)c(Cl)c23)cc1	PfG6PD inh 62.8 | PfG6PD confirm inactive
Cc1ccc(Nc2cc(C)c(O)c(C)c2)cc1	PfG6PD inh 107.3 | PfG6PD confirm 69.3 | Diaph ctr 10uM 61.7 | Diaph ctr 30uM inactive
CCC(C)c1ccccc1OCCn1ccnc1 (stereo unspecified)	PfG6PD inh 70.0 | PfG6PD confirm 56.1 | Diaph ctr 10uM inactive | Diaph ctr 30uM inactive
Cc1c(C(=O)N2CCN(c3ncccn3)CC2)oc2c(Cl)cccc12	none (no result: PfM18AAP inh)
Cc1cc(S(=O)(=O)NC2CCCCC2)ccc1OCC(=O)NCC1CCCO1 (stereo unspecified)	none
CCCC1=NN(C(=O)Cc2ccc(OC)c(OC)c2)C(O)(C(F)(F)F)C1 (stereo unspecified)	none
CCOc1cc(C(=O)NC)cc(OCC)c1OCC	none
O=C(CSC(=O)c1ccccc1)Nc1ccccc1F	PfG6PD inh 62.7 (no result: PfM18AAP inh, EBNA-1 inhibitor, ZTA DNA inh) | PfG6PD confirm inactive
CC1C(c2ccccc2)OCCN1C(=S)Nc1ccc(S(=O)(=O)N2CCCCC2)cc1 (stereo unspecified)	none (no result: Apaf-1 inh, PfM18AAP inh, EBNA-1 inhibitor, ZTA DNA inh, UBC13 inh)
N#C/C(=C/c1ccc(N2CCCCCC2)o1)c1cccc(F)c1	PfG6PD inh 64.9 | PfG6PD confirm inactive
COc1cc(/C=C/c2ccc3cccc(O)c3n2)cc(Cl)c1OC	PfG6PD inh 72.8 | PfG6PD confirm inactive
Oc1cc(-n2cccn2)c(O)cc1-n1cccn1	PfM18AAP inh 84.8, PfG6PD inh 102.1 (no result: Apaf-1 inh, UBC13 inh) | PfG6PD confirm 86.5 | Diaph ctr 10uM inactive | Diaph ctr 30uM inactive
Cc1cccc(NC(=O)CSc2nc(C)c(Cc3ccccc3)c(=O)[nH]2)c1C	none (no result: PfG6PD inh)
CCN1CCN(c2ccc(S(=O)(=O)N3CCCCC3)cc2NC(=O)/C=C/c2ccc(OC)c(OC)c2)CC1	none (no result: PfM18AAP inh)
O=C(NCCCNC(=O)c1ccc(F)cc1)c1ccc(F)cc1	none
Nn1cnnc1N/N=C\c1ccc(-c2ccccc2[N+](=O)[O-])o1	PfM18AAP inh 53.9, PfG6PD inh 80.5 (no result: Apaf-1 inh, EBNA-1 inhibitor, ZTA DNA inh, UBC13 inh) | PfG6PD confirm 53.4 | Diaph ctr 10uM 73.6 | Diaph ctr 30uM 56.5
COc1ccccc1OCCn1ccnc1	none
NS(=O)(=O)c1ccc(O)c(NC(=O)c2ccc([N+](=O)[O-])o2)c1	PfG6PD inh 77.7 | PfG6PD confirm inactive
CCOC(=O)COn1c(-c2cccc(Cl)c2)nc2ccc([N+](=O)[O-])cc21	PfG6PD inh 109.7 | PfG6PD confirm inactive
